# Test system: not listed separately
# Assay: Permeability determined in Caco-2 experiment
# Type: ADME
# Settings: human, read-out: Permeability
row,Papp [×10⁻⁶ cm/s],Compound
1,14.7,O=C(O)c1cnc(N(C(=O)c2ccc(OCc3cccc(C(F)(F)F)c3)cc2)C2CCCCC2)s1

# Biological target: RNA-directed RNA polymerase (Hepacivirus hominis, UniProt O39930)
# Assay: Inhibitory concentration against RNA dependent RNA polymerase nonstructural protein 5B of hepatitis C virus
# Settings: not given
# Summary of the method: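 HCV NS5B D55 construct (6 nM), scintillation proximity assay: biotinylated oligoG12/polyC template-primer with GTP plus [3H]-GTP, in 20 mM HEPES pH 7.3, 7.5 mM DTT, 10 mM MgCl2, 60 mM NaCl, BSA, and RNasin, for 50 min at room temperature. Stopped with streptavidin SPA beads plus 100 mM EDTA; incorporated label counted. IC50 from single experiments over 11 serial 2-fold dilutions.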
# RNA-directed RNA polymerase, sequence (O39930 whole entry): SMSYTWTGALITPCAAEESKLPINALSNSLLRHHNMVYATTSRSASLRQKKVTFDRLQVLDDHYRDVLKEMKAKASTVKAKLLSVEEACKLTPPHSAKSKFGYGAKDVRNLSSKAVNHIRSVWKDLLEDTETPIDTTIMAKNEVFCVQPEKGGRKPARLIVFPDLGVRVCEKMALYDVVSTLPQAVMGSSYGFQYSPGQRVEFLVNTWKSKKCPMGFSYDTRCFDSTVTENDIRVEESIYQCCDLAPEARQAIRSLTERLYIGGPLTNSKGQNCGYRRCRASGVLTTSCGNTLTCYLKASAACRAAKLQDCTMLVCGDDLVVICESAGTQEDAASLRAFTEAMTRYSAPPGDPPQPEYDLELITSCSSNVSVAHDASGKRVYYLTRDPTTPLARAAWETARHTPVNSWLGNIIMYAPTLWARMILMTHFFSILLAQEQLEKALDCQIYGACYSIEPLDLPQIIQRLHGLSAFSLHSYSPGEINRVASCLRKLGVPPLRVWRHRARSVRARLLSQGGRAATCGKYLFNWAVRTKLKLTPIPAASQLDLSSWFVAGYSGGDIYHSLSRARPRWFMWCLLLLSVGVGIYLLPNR
row,IC50 [µM],Compound
1,5.4,C[C@H]1CC[C@@H](N(C(=O)c2ccc(Oc3ccccc3)cc2)c2nc(C(=O)O)cs2)CC1 (stereo in doubt; trans)
2,7,O=C(O)c1cnc(N(C(=O)c2ccc(Oc3ccccc3)cc2)C2CCCCC2)s1
3,7.6,C[C@@H]1CCCC[C@H]1N(C(=O)c1ccc(Oc2ccccc2)cc1)c1nc(C(=O)O)cs1 (stereo in doubt; cis)
4,6.1,"C[C@H]1CCCC[C@@H]1N(C(=O)c1ccc(Oc2ccccc2)cc1)c1ncc(C(=O)O)s1 (single isomer, unassigned; cis)"
5,5.5,O=C(O)c1cnc(N(C(=O)c2ccc(OC3CCCCC3)cc2)C2CCCCC2)s1
6,4,O=C(O)c1cnc(N(C(=O)c2ccc(OCc3ccccc3F)cc2)C2CCCCC2)s1
7,5.1,O=C(O)c1cnc(N(C(=O)c2ccc(OCc3ccccc3C(F)(F)F)cc2)C2CCCCC2)s1
8,5.7,C[C@H]1CC[C@@H](N(C(=O)c2ccc(Oc3ccccc3)cc2)c2nc(C(=O)O)cs2)CC1 (stereo in doubt; cis)
9,6.6,C[C@H]1CC[C@H](N(C(=O)c2ccc(Oc3ccccc3)cc2)c2ncc(C(=O)O)s2)CC1 (stereo in doubt; cis)
10,6.5,O=C(O)c1cnc(N(C(=O)c2ccc(OCc3cccc(F)c3)cc2)C2CCCCC2)s1
11,3.5,COc1ccc(Oc2ccc(C(=O)N(c3ncc(C(=O)O)s3)C3CCCCC3)cc2)cc1OC
12,8.5,COc1ccccc1Oc1ccc(C(=O)N(c2ncc(C(=O)O)s2)C2CCCCC2)cc1
13,3.2,COc1cccc(COc2ccc(C(=O)N(c3ncc(C(=O)O)s3)C3CCCCC3)cc2)c1
14,1.4,O=C(O)c1cnc(N(C(=O)c2ccc(OCc3cccc(C(F)(F)F)c3)cc2)C2CCCCC2)s1
15,6,"C[C@@H]1C[C@@H](N(C(=O)c2ccc(Oc3ccccc3)cc2)c2ncc(C(=O)O)s2)CC(C)(C)C1 (single isomer, unassigned)"
16,9.4,"C[C@H]1CCCC[C@@H]1N(C(=O)c1ccc(Oc2ccccc2)cc1)c1ncc(C(=O)O)s1 (single isomer, unassigned; trans)"
17,3.9,O=C(O)c1cnc(N(C(=O)c2ccc(OCc3ccc(F)cc3)cc2)C2CCCCC2)s1
18,15,O=C(O)c1cnc(N(C(=O)c2ccc(OCc3ccccn3)cc2)C2CCCCC2)s1

row,IC50 [µM],Compound
1,3.1,COc1cccc(Oc2ccc(C(=O)N(c3ncc(C(=O)O)s3)C3CCCCC3)cc2)c1
2,6.5,O=C(O)c1cnc(N(C(=O)c2ccc(OCc3ccccc3)cc2)C2CCCCC2)s1
3,4.2,O=C(O)c1cnc(N(C(=O)c2ccc(Oc3ccc(Cl)cc3)cc2)C2CCCCC2)s1
4,3.4,CC(C)(C)[C@H]1CC[C@H](N(C(=O)c2ccc(Oc3ccccc3)cc2)c2ncc(C(=O)O)s2)CC1 (stereo in doubt; cis)
5,5.5,"C[C@@H]1C[C@@H](N(C(=O)c2ccc(Oc3ccccc3)cc2)c2nc(C(=O)O)cs2)CC(C)(C)C1 (single isomer, unassigned)"
6,2.6,O=C(O)c1cnc(N(C(=O)c2ccc(Oc3ccc(Cl)c(Cl)c3)cc2)C2CCCCC2)s1
7,2.8,CC(C)(C)[C@H]1CC[C@@H](N(C(=O)c2ccc(Oc3ccccc3)cc2)c2nc(C(=O)O)cs2)CC1 (stereo in doubt; cis)
8,5.2,O=C(O)c1cnc(N(C(=O)c2ccc(Oc3cccc(OC(F)(F)F)c3)cc2)C2CCCCC2)s1
9,5,C[C@H]1CC[C@H](N(C(=O)c2ccc(Oc3ccccc3)cc2)c2ncc(C(=O)O)s2)CC1 (stereo in doubt; trans)
10,4.4,O=C(O)c1cnc(N(C(=O)c2ccc(Oc3cccc(C(F)(F)F)c3)cc2)C2CCCCC2)s1
11,7,O=C(O)c1cnc(N(C(=O)c2ccc(OCc3cccs3)cc2)C2CCCCC2)s1
12,6,CC(C)(C)[C@H]1CC[C@H](N(C(=O)c2ccc(Oc3ccccc3)cc2)c2ncc(C(=O)O)s2)CC1 (stereo in doubt; trans)
13,2.8,O=C(O)c1cnc(N(C(=O)c2ccc(Oc3cccc(Cl)c3)cc2)C2CCCCC2)s1
14,8.5,COc1ccccc1COc1ccc(C(=O)N(c2ncc(C(=O)O)s2)C2CCCCC2)cc1
15,13,O=C(O)c1cnc(N(C(=O)c2ccc(Oc3ccccc3)cc2)C2CCSCC2)s1
16,10,O=C(O)c1csc(N(C(=O)c2ccc(Oc3ccccc3)cc2)C2CCCCC2)n1
17,11,C[C@@H]1CCCC[C@H]1N(C(=O)c1ccc(Oc2ccccc2)cc1)c1nc(C(=O)O)cs1 (stereo in doubt; trans)
18,4.7,CC(C)(C)[C@H]1CC[C@@H](N(C(=O)c2ccc(Oc3ccccc3)cc2)c2nc(C(=O)O)cs2)CC1 (stereo in doubt; trans)

row,Compound,IC50 [µM]
1,O=C(O)c1cnc(N(C(=O)c2ccc(Oc3ccccc3)cc2)C2CCS(=O)(=O)CC2)s1,> 50
2,O=C(Nc1nc(C(=O)O)cs1)c1ccc(Oc2ccccc2)cc1,> 50
3,O=C(Nc1ncc(C(=O)O)s1)c1ccc(Oc2ccccc2)cc1,> 50
4,CC(C)N(C(=O)c1ccc(Oc2ccccc2)cc1)c1ncc(C(=O)O)s1,> 50
5,CC(C)N(C(=O)c1ccc(Oc2ccccc2)cc1)c1nc(C(=O)O)cs1,> 50

# Test system: not listed separately
# Assay: Clearance rate from human hepatocytes
# Type: ADME, Liver, Hepatocyte
# Settings: not given
row,CL [lL/min/million],Compound
1,5,O=C(O)c1cnc(N(C(=O)c2ccc(OCc3cccc(C(F)(F)F)c3)cc2)C2CCCCC2)s1

# Biological target: Cytochrome P450 3A4 (Homo sapiens, UniProt P08684)
# Assay: Inhibitory concentration against Cytochrome P450 3A4
# Type: ADME
# Settings: not given
# Cytochrome P450 3A4, sequence (P08684 whole entry): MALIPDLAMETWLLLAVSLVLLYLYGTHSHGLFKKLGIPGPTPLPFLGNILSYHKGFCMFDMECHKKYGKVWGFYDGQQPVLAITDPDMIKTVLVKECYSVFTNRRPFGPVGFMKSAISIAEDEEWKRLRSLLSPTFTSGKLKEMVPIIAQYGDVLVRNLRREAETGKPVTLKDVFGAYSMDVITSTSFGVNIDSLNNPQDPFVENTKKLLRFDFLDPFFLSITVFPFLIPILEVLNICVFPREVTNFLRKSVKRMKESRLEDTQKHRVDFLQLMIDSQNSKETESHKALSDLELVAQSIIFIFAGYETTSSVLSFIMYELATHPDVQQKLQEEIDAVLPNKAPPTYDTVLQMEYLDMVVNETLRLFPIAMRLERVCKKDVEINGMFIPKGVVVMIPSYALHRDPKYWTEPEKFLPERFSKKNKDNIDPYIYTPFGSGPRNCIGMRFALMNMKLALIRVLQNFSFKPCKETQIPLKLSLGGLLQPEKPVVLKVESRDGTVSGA
row,IC50 [µM],Compound
1,> 30,O=C(O)c1cnc(N(C(=O)c2ccc(OCc3cccc(C(F)(F)F)c3)cc2)C2CCCCC2)s1

# Biological target: Cytochrome P450 2D6 (Homo sapiens, UniProt P10635)
# Assay: Inhibitory concentration against Cytochrome P450 2D6
# Type: ADME
# Settings: not given
# Cytochrome P450 2D6, sequence (P10635 whole entry): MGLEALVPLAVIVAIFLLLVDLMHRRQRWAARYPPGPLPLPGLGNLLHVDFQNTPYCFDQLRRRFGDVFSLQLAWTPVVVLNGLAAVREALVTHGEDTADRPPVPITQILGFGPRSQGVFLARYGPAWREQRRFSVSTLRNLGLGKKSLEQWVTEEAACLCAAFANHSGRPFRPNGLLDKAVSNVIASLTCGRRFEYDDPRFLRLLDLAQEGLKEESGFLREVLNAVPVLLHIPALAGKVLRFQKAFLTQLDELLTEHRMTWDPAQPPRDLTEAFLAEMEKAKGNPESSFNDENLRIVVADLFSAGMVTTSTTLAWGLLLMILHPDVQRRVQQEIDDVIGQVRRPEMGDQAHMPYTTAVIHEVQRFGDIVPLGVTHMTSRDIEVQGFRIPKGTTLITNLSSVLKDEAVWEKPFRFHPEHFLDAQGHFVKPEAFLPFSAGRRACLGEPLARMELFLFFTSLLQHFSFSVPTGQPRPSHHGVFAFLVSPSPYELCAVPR
row,IC50 [µM],Compound
1,> 30,O=C(O)c1cnc(N(C(=O)c2ccc(OCc3cccc(C(F)(F)F)c3)cc2)C2CCCCC2)s1

# — ChEMBL document CHEMBL1144458, “Aminothiazole inhibitors of HCV RNA polymerase” (Bioorg Med Chem Lett, 2005)
